Reference: PMC5034805 (Journal of Clinical Pharmacology, 2015)
Entries after “also recorded” stand apart in the source; their conditions may differ. Where two headings read alike, the source gives them in different places.

Experiments:
[1] = Safety evaluation in the rifampin interaction study; assay type: in vivo, human (patients with advanced cancer); conditions: in two patients; romidepsin 14 mg/m^2 with rifampin 600 mg
Method in brief: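 Antiemetic prophylaxis; K or Mg supplemented below 3.8 or 0.85 mmol/L. Monitoring through closeout (days 15–20): AE type, severity and relatedness, examinations, vital signs, ECGs, concomitant medications, clinical labs. Summarised descriptively.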

P‐glycoprotein (P‐gp) = conditions: in vitro; cited from earlier work
CYP3A4 = conditions: at plasma concentrations that are effective; cited from earlier work
[2] = Safety evaluation in the ketoconazole interaction study; assay type: in vivo, human (patients with advanced cancer)
α1‐acid‐glycoprotein = conditions: primarily to α1-acid-glycoprotein; cited from earlier work
[3] = Ketoconazole drug–drug interaction study: romidepsin plasma pharmacokinetics; assay type: in vivo, human (patients with advanced cancer)
CYP1A1 = conditions: at plasma concentrations that are effective; cited from earlier work
[4] = Rifampin drug–drug interaction study: romidepsin plasma pharmacokinetics; assay type: in vivo, human (patients with advanced cancer)
CYP2B6 = conditions: at plasma concentrations that are effective; cited from earlier work
BCRP = conditions: in vitro; cited from earlier work
[5] = patients with CTCL or PTCL; cited from earlier work
hepatocytes = conditions: cited from earlier work
[6] = cited from earlier work
CYP enzymes = conditions: at plasma concentrations that are effective; cited from earlier work
CYP3A = conditions: strong inhibitor of CYP3A; cited from earlier work
[7] = coadministration with ketoconazole vs alone
[8] = human, plasma, intravenous, 8 mg/m2
[9] = coadministration with rifampin 600 mg vs alone
[10] = human, plasma, intravenous, 14 mg/m2

SMILES: C/C=C1\NC(=O)[C@H]2CSSCC/C=C/[C@H](CC(=O)N[C@H](C(C)C)C(=O)N2)OC(=O)[C@H](C(C)C)NC1=O [Romidepsin]
- Treatment-emergent SAEs [1]: 8
- Substrate of the efflux transporter P-glycoprotein (P-gp) (P‐glycoprotein (P‐gp)): substrate
- Induction of CYP3A4 (CYP3A4): nor is it an inducer
- Deaths during the treatment period ([2]; romidepsin 8 mg/m^2 with ketoconazole 400 mg): No deaths
- Protein binding (α1‐acid‐glycoprotein): highly protein bound
- Increase of mean romidepsin Cmax ([3]; coadministration with ketoconazole 400 mg vs alone): ~10%
- Change of romidepsin clearance [3, 7]: decreased
- Change of romidepsin volume of distribution [3, 7]: decreased
- Tmax [3, 8]: 3.5 h
- Vd [3, 8]: 236 L
- clearance [3, 8]: 282 mL/min
- half-life [3, 8]: 9.7 h
- AUC(0-inf) ([3]; human, plasma, iv, 8 mg/m^2): 915 ng·h/mL
- Cmax ([3]; human, plasma, iv, 8 mg/m^2): 229 ng/mL
- Median Difference of Tmax ([3]; romidepsin + ketoconazole vs romidepsin alone, Hodges-Lehmann estimate): 0
- Induction of CYP1A1 (CYP1A1): nor is it an inducer
- Decrease of romidepsin clearance [4, 9]: approximately 44%
- Decrease of romidepsin volume of distribution [4, 9]: ~52%
- Increase of mean romidepsin Cmax [4, 9]: ~60%
- Tmax [4, 10]: 2.98 h
- Vd [4, 10]: 162 L
- clearance [4, 10]: 193 mL/min
- half-life [4, 10]: 9.7 h
- AUC(0-inf) ([4]; human, plasma, iv, 14 mg/m^2): 2230 ng·h/mL
- Cmax ([4]; human, plasma, iv, 14 mg/m^2): 571 ng/mL
- Induction of CYP2B6 (CYP2B6): nor is it an inducer
- Substrate of BCRP (BCRP): not a substrate
- Effect of polymorphic variants of CYP3A on systemic exposure [5]: did not affect
- Uptake into hepatocytes (hepatocytes): actively taken up into the liver; also recorded: active process
- Maximal tolerated dose (MTD) ([6]; given on days 1, 8, and 15 of a 28-day cycle): 13.3 mg/m^2
- Maximal tolerated dose (MTD) ([6]; given on days 1 and 5 in a 21-day cycle): 17.8 mg/m^2
- Dose-limiting toxicities ([6]; phase 1 dose escalation): fatigue, nausea, vomiting, thrombocytopenia (transient and grade 3) and neutropenia
- Inhibition of CYP enzymes (CYP enzymes): does not inhibit

SMILES: CC(=O)N1CCN(c2ccc(OCC3COC(Cn4ccnc4)(c4ccc(Cl)cc4Cl)O3)cc2)CC1 (centres unmarked) [ketoconazole]
- Increases in liver enzymes AST or ALT ([2]; ketoconazole 400 mg daily days 4-8 with romidepsin 8 mg/m^2): not observed
- Increase of AUC of CYP3A substrates (CYP3A): ≥ 5 fold
